# Screening data as filed in PubChem.
# SUMO HTRF inh: inhibitors of in vitro SUMOylation cascade, primary screen, biochemical, HTRF, uHTS; HTRF SUMOylation assay, SAE1/SAE2 + UBC9; AID 2006, 2009; 290,000 tested, 0.36% active; inhibition, % at 35 µM; in the data active = inhibition above about 50%, passing the limit was not always enough
# Target sequence (P63279 whole entry, looked up): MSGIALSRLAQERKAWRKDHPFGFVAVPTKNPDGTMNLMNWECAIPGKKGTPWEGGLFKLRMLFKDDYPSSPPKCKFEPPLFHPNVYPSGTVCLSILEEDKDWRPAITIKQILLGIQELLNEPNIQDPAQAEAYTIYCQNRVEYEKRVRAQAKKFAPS
# Mot1-301 SUMO: yeast Mot1-301 growth rescue at high temperature, primary screen, SUMOylation pathway inhibitor project, S. cerevisiae, ATP luminescence, 38.5C | growth rescue, % at 18.8 µM | 320,000 tested, 1% active | S. cerevisiae Mot1-301 growth rescue; percent above DMSO median, 100 means doubled | AID 2716, 2010;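 active = every valid replicate shows activation above 250% relative to neutral control wells; inactive = the rest, any valid replicate at or below 250%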;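 also: OY570 slx delta 5 strain wells were the positive control but not used for scaling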
# IMP-1 inh-1: IMP-1 metallo-beta-lactamase inhibitors, primary screen, biochemical, epi-absorbance readout, Pseudomonas aeruginosa enzyme; purified IMP-1, nitrocefin hydrolysis, epi-absorbance fluorescence; inhibition, % at 5.6 µM; 290,000 tested, 0.45% active; AID 1556, 2009;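 active = inhibition above the mean plus 3 SD of all compounds in the same screening run, cut at about 4.5% in these data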;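 also: 0% = IMP-1 with DMSO and 100% = DMSO wells lacking enzyme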
#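 System: purified recombinant IMP-1 beta-lactamase. Medium: Zinc- and detergent-supplemented HEPES buffer, pH 7.1. Compound: one 5.6 µM dose […]. Schedule: 15 min preincubation plus 25 min reaction at 25 °C. Technique: Epi-absorbance fluorescence, 480 nm excitation, 530 nm emission.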
# FID counter: compounds displacing fluorescent DNA intercalator, primary screen, artefact control for HCV NS3 helicase inhibitor project, biochemical, FID fluorescence; AID 1845, 2009; inhibition, % at 7.9 µM; 290,000 tested, 0.17% active; DNA fluorescent intercalator displacement; in the data active = inhibition above about 37%;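 also: 0% = vehicle and 100% = reference compound; higher means more ethidium bromide displaced from hairpin DNA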
# NALP1 inh: NALP1 inflammasome inhibitors in reconstituted yeast, colorimetric, S. cerevisiae, triplicate retest. AID 2071, 2009. S. cerevisiae NALP1/ASC/caspase-1 growth, X-gal OD620, 72 h. 280,000 tested, 0.61% active. inhibition, % at 10 µM; in the data active = inhibition mostly above about 24%, no sharp cut-off; inactive = mostly below about 32%
# VIM-2 inhibitor: VIM-2 metallo-beta-lactamase inhibitors, primary screen, biochemical, epi-absorbance readout, Pseudomonas aeruginosa enzyme; inhibition, % at 5.6 µM; 290,000 tested, 0.89% active; purified VIM-2, nitrocefin hydrolysis, epi-absorbance fluorescence;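 active = inhibition above the mean of all tested compounds plus 3 SD, cutoff set per screening run, cut at about 7.5% in these data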;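 also: red hydrolysis product quenches plate fluorescence so inhibitors raise well fluorescence; 0% = enzyme with DMSO and 100% = DMSO without enzyme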
# IMP-1 inh-2: IMP-1 metallo-beta-lactamase inhibitors, confirmation, selectivity assay for selective VIM-2 inhibitor project, biochemical, epi-absorbance readout, triplicate. inhibition, % at 5.6 µM. 1,300 tested, under 10 active. purified IMP-1, nitrocefin hydrolysis, epi-absorbance fluorescence. shares compounds with VIM-2 inhibitor; call rule not given here;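 also: 0% = enzyme with vehicle and 100% = vehicle without enzyme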
# VIM-2 FRET ctr: VIM-2 inhibitors in FRET format, confirmation, artefact control for selective VIM-2 inhibitor project, biochemical, epi-absorbance artifact exclusion. purified VIM-2, CCF2 FRET substrate hydrolysis. shares compounds with VIM-2 inhibitor. 1,300 tested, 23% active. inhibition, % at 5.6 µM;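 active = inhibition above the mean of all tested compounds plus 3 SD, cut at about 19% in these data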;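 also: 0% = VIM-2 plus DMSO and 100% = no enzyme wells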
# TEM-1 counter: TEM-1 serine beta-lactamase inhibitors, counter-screen for VIM-2 inhibitor project, biochemical, epi-absorbance, HTS; shares compounds with VIM-2 inhibitor; Purified TEM-1, nitrocefin hydrolysis, epi-absorbance fluorescence; inhibition, % at 5.6 µM; 1,300 tested, 3% active;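 active = inhibition above that campaign's mean inhibition plus 3 SD, cut at about 0.46% in these data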;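 also: 0% = TEM-1 with DMSO and 100% = TEM-1 with 100 µM potassium clavulanate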
# Target sequence (P62593 whole entry, looked up): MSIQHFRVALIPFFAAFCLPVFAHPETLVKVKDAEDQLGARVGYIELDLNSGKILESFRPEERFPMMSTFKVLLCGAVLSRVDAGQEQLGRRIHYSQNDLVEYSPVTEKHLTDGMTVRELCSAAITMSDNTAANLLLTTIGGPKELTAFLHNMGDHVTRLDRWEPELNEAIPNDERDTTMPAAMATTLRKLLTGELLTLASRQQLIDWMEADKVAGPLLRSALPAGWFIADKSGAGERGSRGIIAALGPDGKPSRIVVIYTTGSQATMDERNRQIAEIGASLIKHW
# VIM-2 inh conf: VIM-2 metallo-beta-lactamase inhibitors, confirmation, biochemical, epi-absorbance, hits shared with IMP-1 screen; shares compounds with VIM-2 inhibitor; purified VIM-2, nitrocefin hydrolysis; inhibition, % at 5.6 µM; 1,300 tested, 96% active; AID 2187, 2009;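 active = inhibition of the VIM-2 beta-lactamase enzyme above about 11% from the earlier first-round screen, limit read from the data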;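 also: 0% = VIM-2 with DMSO and 100% = buffer wells without enzyme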
# Numbers without * were called inactive; / = no result given. This is a sample that favours compounds with a hit; in the whole collection about 2.9% have one here.
SMILES,SUMO HTRF inh,Mot1-301 SUMO,IMP-1 inh-1,FID counter,NALP1 inh,VIM-2 inhibitor,IMP-1 inh-2,VIM-2 FRET ctr,TEM-1 counter,VIM-2 inh conf
c1ccc(-c2nc(NCCCn3ccnc3)c3ccccc3n2)cc1,1.0,7.6,-2.8,66.3*,-4.1,22.2*,-1.8,-16.0,-1.5,36.1*
Cc1cc(=O)oc2c(C)c(OC(C)C(=O)NCCCn3ccnc3)ccc12 (centres undefined),11.6,114.5,-2.6,2.5,1.5,15.5*,-2.9,-4.0,-7.0,31.0*
CC(/C=N/NC(=S)Nc1cccc(S(=O)(=O)N(C)C)c1)c1ccccc1 (centres undefined),11.6,27.2,-3.6,-5.6,10.6,46.2*,-2.5,67.2*,-3.1,51.9*
O=Cc1ccc2cccnc2n1,11.1,-7.7,-5.7,2.1,16.2,-2.3,/,/,/,/
COc1ccc(Cl)cc1C(=O)NNC(=O)COC(=O)CC(NC(C)=O)c1ccccc1 (centres undefined),/,-8.5,/,/,/,/,/,/,/,/
CN(C)c1ccc(/C=C2\C(=N)N3N=C(CC(=O)N4CCCCC4)SC3=NC2=O)cc1,/,-5.5,1.2,-55.9,-9.8,13.4*,-1.3,29.2*,-5.3,18.0*
CN1CCN(c2ccc(-c3ccc4ccccc4n3)cc2)CC1,30.7,/,-1.9,27.9,18.0,68.2*,-2.1,2.9,-5.0,80.8*
COc1cc2c(cc1OC)C(c1ccc(-c3ccccc3Cl)o1)=NCC2,9.3,-13.1,-0.5,5.5,25.1,19.4*,-2.3,7.5,-5.4,28.1*
Cc1ccc(Nc2c3c(nc4ncnn24)CCC3)cc1,17.1,3.7,-1.2,-15.6,2.1,17.2*,-3.2,1.0,-4.7,24.1*
CCOC(=O)c1cnc2ccc(C(=O)OC)cc2c1NCCCN1CCOCC1,19.4,31.9,0.6,28.5,17.1,69.9*,-3.9,-3.1,-6.0,81.7*
CN1CCN(C(=O)CSc2nc(-c3ccco3)cc(C(F)(F)F)n2)CC1,2.2,284.6,-0.3,4.7,3.7,42.8*,-3.3,2.5,-5.7,57.5*
Oc1ccc(-c2n[nH]c(=S)n2-c2ccc3c(c2)OCCO3)cc1,-5.4,0.1,-1.4,-0.5,/,13.9*,-2.2,32.6*,-7.6,20.1*
S=c1[nH]nc(Cn2c(-c3ccccn3)nc3ccccc32)n1-c1ccc2c(c1)OCCO2,10.1,-5.0,-2.0,-15.0,/,23.2*,-2.6,48.5*,-5.0,31.4*
Cc1cc(C)c2c(n1)sc1c(N3CCN(C)CC3)ncnc12,29.0,-26.2,-0.7,-6.2,/,13.0*,-1.9,-0.4,-4.3,21.3*
COc1cnc(-c2ccccn2)nc1Oc1ccc(F)cc1F,4.2,22.2,-4.6,-23.0,17.6,18.2*,-4.6,-29.8,-4.1,28.6*
CCOC(=O)Cc1nnc(NC(=O)CSc2nnc3c4ccccc4n(C)c3n2)s1,34.0,8.7,-3.0,-16.0,14.6,16.9*,-2.3,-0.7,-10.8,37.6*
Cn1nc(C(F)(F)F)c(C(=O)Nc2ccc(F)cc2F)c1Oc1cccc(Cl)c1,15.7,6.6,-2.0,-8.2,6.4,-2.1,/,/,/,/
O=C(O)C(NC(=O)c1ccccc1)=C(Cl)Cl,/,-16.7,-3.6,-0.9,/,23.1*,-2.7,44.1*,-5.2,24.7*
O=C(CSc1nnc(NC(=O)c2ccccc2[N+](=O)[O-])s1)NCC1CCCO1 (centres undefined),7.9,4.1,-1.8,0.0,12.5,19.2*,-3.3,34.7*,-6.1,23.0*
CN(Cc1cccs1)S(=O)(=O)c1ccc(Cl)cc1F,/,85.4,/,/,/,/,/,/,/,/
Cn1c(N)c(C(=O)c2cc(-c3ccccn3)nc3ccccc23)c(=O)[nH]c1=O,15.9,/,-15.1,-10.3,10.7,37.9*,-5.7,-13.9,-6.6,42.2*
Cn1sccc1=O,/,-4.1,/,/,/,/,/,/,/,/
CCOc1ccc(CNC(=O)C2Cc3cc(S(=O)(=O)N4CCCC4)ccc3N2C(C)=O)cc1 (centres undefined),1.5,3.2,-0.1,-34.1,1.5,25.4*,-3.6,-2.5,-3.5,0.9
O=c1[nH]nc(-c2ccc(NCCO)c([N+](=O)[O-])c2)c2ccccc12,-0.5,-16.5,-2.8,-7.4,1.6,24.9*,-3.4,1.6,-6.7,38.1*
Cc1cccc(N(CC(=O)NC2CCCCC2)C(=O)CCCC(=O)Nc2ccccn2)c1C,15.0,-1.7,-1.3,-38.4,12.7,0.7,/,/,/,/
SMILES,SUMO HTRF inh,Mot1-301 SUMO,IMP-1 inh-1,FID counter,NALP1 inh,VIM-2 inhibitor,IMP-1 inh-2,VIM-2 FRET ctr,TEM-1 counter,VIM-2 inh conf
CCN(CC)CCSc1nnc2c3cc(C)ccc3n(Cc3ccccc3)c2n1,10.4,-1.9,-2.2,9.3,2.3,22.8*,-3.1,3.7,-7.3,42.6*
O=C(CSc1nc2ccccc2[nH]1)NC1CCCC1,13.4,86.5,-0.5,-0.4,28.9,-0.4,/,/,/,/
COc1ccc2c(c1)Cc1sc(NC(=O)c3ccco3)nc1-2,77.6,-6.6,-1.8,-1.8,12.1,-2.0,/,/,/,/
CCOC(=O)C1=C(C)NC(=S)NC1c1ccc(OCC(=O)N2CCCCCC2)cc1 (centres undefined),8.5,-2.2,-2.1,-31.5,-35.1,-0.2,/,/,/,/
CC(CCCC(C)(C)O)NCc1cn[nH]c1-c1ccc2c(c1)OCO2 (centres undefined),5.8,-6.4,-1.2,2.2,-5.5,0.7,/,/,/,/
Cc1ccc(C)c(OCCCN2CCCC2)c1,1.2,10.5,-3.1,10.0,4.2,-3.3,/,/,/,/
Cc1ccc(Nc2cc(C)nc(-c3ccccc3O)n2)cc1,4.4,11.7,-5.9,2.2,-1.5,-7.6,/,/,/,/
CC(C)CCCC(C)CCOC(=O)CN1CCCC1 (centres undefined),6.1,6.8,-3.5,-4.3,-40.9,-4.9,/,/,/,/
O=C(NCc1ccccc1CN1CCCC1)c1cccc(S(=O)(=O)N2CCOCC2)c1,/,-17.2,/,/,/,/,/,/,/,/
